Two compounds from ChEMBL document CHEMBL4138113, “Novel propanamides as fatty acid amide hydrolase inhibitors” (Eur J Med Chem, 2017) can be followed below.

The target in test [1] is T1, Fatty-acid amide hydrolase 1 (Rattus norvegicus) (UniProt P97612).
T1 sequence (whole entry): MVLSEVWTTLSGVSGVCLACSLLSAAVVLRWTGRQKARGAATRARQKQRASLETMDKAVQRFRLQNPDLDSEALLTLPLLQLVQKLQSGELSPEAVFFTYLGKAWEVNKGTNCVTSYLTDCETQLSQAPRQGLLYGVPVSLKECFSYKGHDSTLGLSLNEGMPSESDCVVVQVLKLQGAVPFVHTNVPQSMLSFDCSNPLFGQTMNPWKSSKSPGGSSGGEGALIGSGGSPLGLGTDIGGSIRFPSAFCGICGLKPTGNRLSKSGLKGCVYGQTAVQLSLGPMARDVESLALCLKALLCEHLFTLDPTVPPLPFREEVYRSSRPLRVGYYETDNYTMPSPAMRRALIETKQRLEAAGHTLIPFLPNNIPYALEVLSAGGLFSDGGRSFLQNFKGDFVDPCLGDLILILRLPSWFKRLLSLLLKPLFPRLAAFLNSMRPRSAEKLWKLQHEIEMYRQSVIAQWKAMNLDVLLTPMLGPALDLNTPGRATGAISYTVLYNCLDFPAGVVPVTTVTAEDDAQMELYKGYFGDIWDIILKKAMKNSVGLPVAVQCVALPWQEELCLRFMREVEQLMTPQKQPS
In words: Inhibition of rat brain FAAH at 0.3 to 100 uM using [3H]AEA as substrate after 10 mins by liquid scintillation counting analysis relative to control. In outline: (§1)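 Rat (Wistar or Sprague-Dawley) brain homogenate without cerebella, washed and pre-incubated 15 min at 37 °C to clear endogenous substrate. Compound (in ethanol or DMSO) was mixed with 1 µg protein on ice in 10 mM Tris-HCl, 1 mM EDTA, pH 7.4. Reaction used 0.5 µM [3H]AEA with fatty acid-free BSA for 10 min at 37 °C. It was stopped with charcoal/HCl, and supernatant tritium was counted. ≥5 half-log concentrations, ≥3 experiments; maximum inhibition = 100 − fitted bottom.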

The target of test [2] is T2, Fatty-acid amide hydrolase 1 (Mus musculus, UniProt O08914).
T2 sequence (O08914 whole entry): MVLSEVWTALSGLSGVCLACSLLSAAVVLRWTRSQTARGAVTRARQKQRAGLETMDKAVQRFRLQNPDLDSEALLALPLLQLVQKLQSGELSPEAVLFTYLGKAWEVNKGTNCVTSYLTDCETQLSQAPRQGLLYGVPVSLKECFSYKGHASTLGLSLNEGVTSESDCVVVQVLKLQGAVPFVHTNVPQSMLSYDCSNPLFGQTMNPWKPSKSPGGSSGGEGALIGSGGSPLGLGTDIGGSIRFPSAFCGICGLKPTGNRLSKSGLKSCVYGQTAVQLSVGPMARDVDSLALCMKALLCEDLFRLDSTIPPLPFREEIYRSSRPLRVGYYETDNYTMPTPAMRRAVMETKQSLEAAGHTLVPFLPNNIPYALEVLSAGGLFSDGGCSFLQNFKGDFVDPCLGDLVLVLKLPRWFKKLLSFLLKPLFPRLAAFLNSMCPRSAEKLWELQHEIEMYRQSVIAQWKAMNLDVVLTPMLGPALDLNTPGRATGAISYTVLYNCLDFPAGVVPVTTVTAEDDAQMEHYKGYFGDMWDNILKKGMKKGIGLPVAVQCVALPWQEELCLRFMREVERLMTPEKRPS
The test can be described thus: Mixed-type inhibition of B6CBAF1/J mouse brain FAAH using [3H]AEA as substrate after 10 mins by Dixon plot analysis. In outline:
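Kinetic study in brain homogenate from male B6CBAF1/J mice (0.3 µg protein per assay). [3H]AEA hydrolysis ran for 10 min at 37 °C in Tris-EDTA buffer, pH 7.4, with the AEA:fatty acid-free BSA ratio held at 1:~4.5. Products were separated on charcoal and counted by scintillation. Competitive, mixed-type and non-competitive fits were compared by Akaike's criterion.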

The species entered for test [3] is Homo sapiens. The test can be described thus: Selectivity ratio of IC50 for FAAH T488A mutant (unknown origin) expressed in human HeLa cells after 2 hrs to IC50 for FAAH (unknown origin) expressed in human HeLa cells transfected with empty vector after 2 hrs. Format: cell-based.
Test [4] addresses T3, Fatty-acid amide hydrolase 1 (Rattus norvegicus, UniProt P97612).
T3 sequence (P97612 whole entry): T1 sequence (whole entry)
The test can be described thus: Inhibition of rat brain FAAH using [3H]AEA as substrate after 10 mins by liquid scintillation counting analysis. In outline: as §1

The target in test [5] is T4, Prostaglandin G/H synthase 2 (Homo sapiens) (UniProt P35354).
T4 sequence (whole entry): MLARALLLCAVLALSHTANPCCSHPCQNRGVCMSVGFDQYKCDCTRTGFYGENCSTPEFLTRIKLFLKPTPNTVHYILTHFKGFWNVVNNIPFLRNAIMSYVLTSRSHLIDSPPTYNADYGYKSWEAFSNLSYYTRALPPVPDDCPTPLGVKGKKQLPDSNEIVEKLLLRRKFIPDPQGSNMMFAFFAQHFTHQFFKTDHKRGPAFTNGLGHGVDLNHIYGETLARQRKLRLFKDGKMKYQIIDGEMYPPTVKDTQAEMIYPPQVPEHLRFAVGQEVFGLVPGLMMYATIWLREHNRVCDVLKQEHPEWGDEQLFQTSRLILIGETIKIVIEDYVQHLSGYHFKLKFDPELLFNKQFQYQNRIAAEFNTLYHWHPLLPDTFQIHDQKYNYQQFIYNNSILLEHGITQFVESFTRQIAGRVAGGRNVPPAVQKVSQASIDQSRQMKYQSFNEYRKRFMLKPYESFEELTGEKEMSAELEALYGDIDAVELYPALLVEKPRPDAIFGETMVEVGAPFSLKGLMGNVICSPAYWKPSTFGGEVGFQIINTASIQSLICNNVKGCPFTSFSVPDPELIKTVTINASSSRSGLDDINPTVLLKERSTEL
In words: Inhibition of recombinant human COX2 using arachidonic acid/2-AG as substrate after 5 mins. In outline: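 Oxygen-electrode assay at room temperature in 0.1 M Tris-HCl, pH 7.4, with 1 µM haematin, 2 mM phenol, 5 mM EDTA and 10 µM (final) arachidonic acid or 2-AG. Compound in EtOH was added and a 5 min baseline recorded. The reaction was started with ovine COX-1 or human recombinant COX-2 (200 U), and oxygen consumption was read in 10 s blocks. Means ± SEM, n = 3-4.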

Test [6] addresses T1, Fatty-acid amide hydrolase 1 (Rattus norvegicus). The test can be described thus: Inhibition of rat brain FAAH using [3H]AEA as substrate after 10 mins in presence of N-(3-Methylpyridin-2-yl)-2-(4-((2-(trifluoromethyl)pyridin-4-yl)amino)phenyl)propanamide by liquid scintillation counting analysis. Summed up:
as §1

Test [7] shares this target. In words: Reversible inhibition of rat brain FAAH at 0.03 to 1 uM using [3H]AEA as substrate preincubated for 60 mins followed by substrate addition by liquid scintillation counting analysis. In outline: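 Rat brain homogenate at 20-fold normal strength was preincubated with vehicle or compound for 60 min, then diluted 20-fold and assayed with [3H]AEA for 10 min at 37 °C. In parallel, compound was added to vehicle-preincubated aliquots at the post-dilution free concentrations and at the undiluted final concentrations. Tritium was counted after charcoal separation.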

Active and inactive are the calls of the source.

As usually defined, the Ki is a measure of affinity in units of concentration, obtained from inhibition or displacement.

`Cc1cccnc1NC(=O)C(C)c1ccc(Nc2ccnc(C(F)(F)F)c2)cc1` (stereo not drawn) registered an Imax in test [1] of 100%. Further, affinity in test [2] was put at a Ki of 6300 nM. In test [3], the Ratio IC50 turned out to be 3.8. Also, the IC50 in test [4] (read-out: IC50) is 590 nM; in test [4] (read-out: pIC50 (converted)), 589 nM. In test [5], the inhibition entry was “inactive”.
For `CC(C(=O)Nc1ncccc1Cl)c1ccc(Nc2ccnc(C(F)(F)F)c2)cc1` (stereo not drawn), the Imax in test [1] was found to be 100%. The inhibition result in test [6] and in test [7] was “Active” in each case. The same compound returned a Ki in test [2] of 3000 nM. The results for the IC50 in test [4] (read-out: IC50) and in test [4] (read-out: pIC50 (converted)) were 58 nM and 57.5 nM, respectively. For the same compound, the inhibition entry in test [5] was “inactive”.
